Experimental data reported in ChEMBL document CHEMBL1121371, “Antihypertensive 5,6-diarylpyridazin-3-ones” (1980).
Activity calls are given as the source filed them. The calls are words filed in the database; no cut-off is given here.

What was measured:
Rattus norvegicus [1] = assay: Antihypertensive activity in spontaneously hypertensive rats was measured as average blood pressure at 100 mg/kg, p.o. after 24 hours of postdose-1.; assay type: functional; settings: route oral
How it was run: (§1)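 Spontaneously hypertensive rats aged 12 to 16 weeks, in groups of five with systolic pressure of 170 mmHg or more. Oral dosing as a solution or suspension in 0.25% methylcellulose, 5 mL/kg, with a vehicle control group. Tail-cuff systolic pressure was read predose and 4 and 24 h after each of two doses. Values were compared with predose by Student's t test.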

Rattus norvegicus [2] = assay: Antihypertensive activity in spontaneously hypertensive rats was measured as average blood pressure at 100 mg/kg, p.o. after 4 hours of postdose-1; assay type: functional; settings: route oral; how it was run: as §1
Rattus norvegicus [3] = assay: Antihypertensive activity in spontaneously hypertensive rats was measured as average blood pressure at 100 mg/kg, po after 24 hours of postdose-2; assay type: functional; how it was run: as §1
Rattus norvegicus [4] = assay: Antihypertensive activity in spontaneously hypertensive rats was measured as average blood pressure at 100 mg/kg, p.o. after 4 hours of postdose-2; assay type: functional; settings: route oral; how it was run: as §1
Rattus norvegicus [5] = assay: Antihypertensive activity in spontaneously hypertensive rats was measured as average blood pressure at 100 mg/kg, p.o. before predose; assay type: functional; settings: route oral; how it was run: as §1
Rattus norvegicus [6] = assay: Antihypertensive activity in spontaneously hypertensive rats was measured as average blood pressure at 75 mg/kg, p.o. before predose; assay type: functional; settings: route oral
Rattus norvegicus [7] = assay: Antihypertensive activity in spontaneously hypertensive rats was measured as average blood pressure at 75 mg/kg, p.o. after 24 hours of postdose-1; assay type: functional; settings: route oral
Rattus norvegicus [8] = assay: Antihypertensive activity in spontaneously hypertensive rats was measured as average blood pressure at 75 mg/kg, po after 4 hours of postdose-1.; assay type: functional
Rattus norvegicus [9] = assay: Antihypertensive activity in spontaneously hypertensive rats was measured as average blood pressure at 75 mg/kg, p.o. after 24 hours of postdose-2; assay type: functional; settings: route oral
Rattus norvegicus [10] = assay: Antihypertensive activity in spontaneously hypertensive rats was measured as average blood pressure at 75 mg/kg, p.o. after 4 hours of postdose-2; assay type: functional; settings: route oral
Rattus norvegicus [11] = species on record: Rattus norvegicus; assay: Antihypertensive activity in spontaneously hypertensive rats was measured; (+)=Increased heart rate; assay type: functional, organism-based
Rattus norvegicus [12] = assay: Antihypertensive activity in spontaneously hypertensive rats was measured as average blood pressure at 10 mg/kg, p.o. after 4 hours of postdose-1.; assay type: functional; settings: route oral; how it was run: as §1
Rattus norvegicus [13] = assay: Antihypertensive activity in spontaneously hypertensive rats was measured as average blood pressure at 30 mg/kg, p.o. after 4 hours of postdose-2; assay type: functional; settings: route oral; how it was run: as §1
Rattus norvegicus [14] = assay: Antihypertensive activity in spontaneously hypertensive rats was measured as average blood pressure at 10 mg/kg, p.o. after 24 hours of postdose-1; assay type: functional; settings: route oral; how it was run: as §1
Rattus norvegicus [15] = assay: Antihypertensive activity in spontaneously hypertensive rats was measured as average blood pressure at 30 mg/kg, po after 4 hours of postdose-1.; assay type: functional; how it was run: as §1
Rattus norvegicus [16] = assay: Antihypertensive activity in spontaneously hypertensive rats was measured as average blood pressure at 30 mg/kg, p.o. after 24 hours of postdose-1; assay type: functional; settings: route oral; how it was run: as §1
Rattus norvegicus [17] = assay: Antihypertensive activity in spontaneously hypertensive rats was measured as average blood pressure at 30 mg/kg, p.o. after 24 hours of postdose-2; assay type: functional; settings: route oral; how it was run: as §1
Rattus norvegicus [18] = assay: Antihypertensive activity in spontaneously hypertensive rats was measured as average blood pressure at 30 mg/kg, p.o. before predose; assay type: functional; settings: route oral; how it was run: as §1
Rattus norvegicus [19] = assay: Antihypertensive activity in spontaneously hypertensive rats was measured as average blood pressure at 100 mg/kg, p.o. after 4 hours of postdose-1.; assay type: functional; settings: route oral; how it was run: as §1
Rattus norvegicus [20] = assay: Antihypertensive activity in spontaneously hypertensive rats was measured as average blood pressure at 10 mg/kg, p.o. after 4 hours of postdose-2; assay type: functional; settings: route oral; how it was run: as §1
Rattus norvegicus [21] = assay: Antihypertensive activity in spontaneously hypertensive rats was measured as average blood pressure at 10 mg/kg, p.o. after 24 hours of postdose-2; assay type: functional; settings: route oral; how it was run: as §1
Rattus norvegicus [22] = assay: Antihypertensive activity in spontaneously hypertensive rats was measured as average blood pressure at 10 mg/kg, p.o. before predose; assay type: functional; settings: route oral; how it was run: as §1
Rattus norvegicus [23] = assay: Antihypertensive activity in spontaneously hypertensive rats was measured as average blood pressure at 50 mg/kg, p.o. before predose; assay type: functional; settings: route oral; how it was run: as §1
Rattus norvegicus [24] = assay: Antihypertensive activity in spontaneously hypertensive rats was measured as average blood pressure at 25 mg/kg, p.o. after 4 hours of postdose-2; assay type: functional; settings: route oral; how it was run: as §1
Rattus norvegicus [25] = assay: Antihypertensive activity in spontaneously hypertensive rats was measured as average blood pressure at 50 mg/kg, p.o. after 24 hours of postdose-2; assay type: functional; settings: route oral; how it was run: as §1
Rattus norvegicus [26] = assay: Antihypertensive activity in spontaneously hypertensive rats was measured as average blood pressure at 50 mg/kg, p.o. after 24 hours of postdose-1; assay type: functional; settings: route oral; how it was run: as §1
Rattus norvegicus [27] = assay: Antihypertensive activity in spontaneously hypertensive rats was measured as average blood pressure at 25 mg/kg, p.o. after 24 hours of postdose-2; assay type: functional; settings: route oral; how it was run: as §1
Rattus norvegicus [28] = assay: Antihypertensive activity in spontaneously hypertensive rats was measured as average blood pressure at 50 mg/kg, p.o. after 4 hours of postdose-2; assay type: functional; settings: route oral; how it was run: as §1
Rattus norvegicus [29] = assay: Antihypertensive activity in spontaneously hypertensive rats was measured as average blood pressure at 25 mg/kg, p.o. before predose; assay type: functional; settings: route oral; how it was run: as §1
Rattus norvegicus [30] = assay: Antihypertensive activity in spontaneously hypertensive rats was measured as average blood pressure at 25 mg/kg, p.o. after 24 hours of postdose-1; assay type: functional; settings: route oral; how it was run: as §1
Rattus norvegicus [31] = assay: Antihypertensive activity in spontaneously hypertensive rats was measured as average blood pressure at 25 mg/kg, po after 4 hours of postdose-1; assay type: functional; how it was run: as §1
Rattus norvegicus [32] = assay: Antihypertensive activity in spontaneously hypertensive rats was measured as average blood pressure at 50 mg/kg, p.o. after 4 hours of postdose-1; assay type: functional; settings: route oral; how it was run: as §1
Rattus norvegicus [33] = species on record: Rattus norvegicus; assay: Antihypertensive activity in spontaneously hypertensive rats was measured as decrease in heart rate; (-)=decreased heart rate; assay type: functional, organism-based
Rattus norvegicus [34] = assay: Antihypertensive activity in spontaneously hypertensive rats was measured as increase in heart rate at 100 mg/kg peroral dose; (+)=Increased heart rate; assay type: functional, organism-based; design: dose 100 mg/kg
Rattus norvegicus [35] = assay: Antihypertensive activity in spontaneously hypertensive rats was measured as change in heart rate at 100 mg/kg peroral dose; No significant change is heart rate; assay type: functional; settings: route oral
Rattus norvegicus [36] = assay: Antihypertensive activity in spontaneously hypertensive rats was measured as average blood pressure at 100 mg/kg, p.o. after 24 hours of postdose; assay type: functional; settings: route oral; how it was run: as §1
Rattus norvegicus [37] = assay: Antihypertensive activity in spontaneously hypertensive rats was measured as average blood pressure at 100 mg/kg, p.o. after 4 hours of postdose; assay type: functional; settings: route oral; how it was run: as §1

| Structure (SMILES) | BP (Rattus norvegicus [1]) [mmHg] | BP (Rattus norvegicus [2]) [mmHg] | BP (Rattus norvegicus [3]) [mmHg] | BP (Rattus norvegicus [4]) [mmHg] | BP (Rattus norvegicus [5]) [mmHg] | BP (Rattus norvegicus [12]) [mmHg] | BP (Rattus norvegicus [14]) [mmHg] | BP (Rattus norvegicus [20]) [mmHg] | BP (Rattus norvegicus [21]) [mmHg] | BP (Rattus norvegicus [22]) [mmHg] | also measured |
| --- | --- | --- | --- | --- | --- | --- | --- | --- | --- | --- | --- |
| COCCn1nc(-c2ccc(Cl)cc2)c(-c2ccc(Cl)cc2)c(C(C)=O)c1=O | 148 | 142 | 158 | 144 | 186 | – | – | – | – | – | – |
| CC(=O)c1c(-c2ccccc2)c(-c2ccccc2)nn(CCO)c1=O | – | – | – | – | – | – | – | – | – | – | BP (Rattus norvegicus [6]): 200 mmHg; BP (Rattus norvegicus [7]): 163 mmHg; BP (Rattus norvegicus [8]): 181 mmHg; BP (Rattus norvegicus [9]): 176 mmHg; BP (Rattus norvegicus [10]): 164 mmHg |
| CC(=O)c1c(-c2ccc(F)cc2)c(-c2ccc(F)cc2)nn(CCO)c1=O | 160 | 138 | 180 | 166 | 186 | – | – | – | – | – | – |
| O=c1c(-c2ccccc2)c(-c2ccccc2)c(-c2ccccc2)nn1CCO | 187 | 173 | 188 | 176 | 200 | – | – | – | – | – | Heart rate (Rattus norvegicus [11]): Increased heart rate |
| CC(=O)NCCn1nc(-c2ccc(Cl)cc2)c(-c2ccc(Cl)cc2)c(C(C)=O)c1=O | 146 | 149 | 145 | 136 | 220 | – | – | – | – | – | – |
| CC(=O)c1c(-c2ccc(Cl)cc2)c(-c2ccc(Cl)cc2)nn(CCN=C(C)C)c1=O | 158 | – | 164 | 134 | 209 | 214 | 208 | 205 | 209 | 210 | BP (Rattus norvegicus [13]): 190 mmHg; BP (Rattus norvegicus [15]): 201 mmHg; BP (Rattus norvegicus [16]): 196 mmHg; BP (Rattus norvegicus [17]): 198 mmHg; BP (Rattus norvegicus [18]): 211 mmHg; BP (Rattus norvegicus [19]): 203 mmHg |
| N#Cc1c(-c2ccc(Cl)cc2)c(-c2ccc(Cl)cc2)nn(CCO)c1=O | 158 | 157 | 152 | 145 | 200 | 181 | 184 | 178 | 180 | 194 | BP (Rattus norvegicus [23]): 200 mmHg; BP (Rattus norvegicus [24]): 157 mmHg; BP (Rattus norvegicus [25]): 168 mmHg; BP (Rattus norvegicus [26]): 171 mmHg; BP (Rattus norvegicus [27]): 180 mmHg; BP (Rattus norvegicus [28]): 156 mmHg; BP (Rattus norvegicus [29]): 208 mmHg; BP (Rattus norvegicus [30]): 178 mmHg; BP (Rattus norvegicus [31]): 168 mmHg; BP (Rattus norvegicus [32]): 165 mmHg |
| CC(=O)c1c(-c2ccc(Cl)cc2)c(-c2ccc(Cl)cc2)nn(CCN2CCCC2)c1=O | 138 | 155 | 146 | 142 | 192 | 205 | 204 | 202 | 207 | 208 | BP (Rattus norvegicus [13]): 191 mmHg; BP (Rattus norvegicus [15]): 200 mmHg; BP (Rattus norvegicus [16]): 187 mmHg; BP (Rattus norvegicus [17]): 199 mmHg; BP (Rattus norvegicus [18]): 212 mmHg; BP (Rattus norvegicus [33]): inactive |
| CN(C)c1ccc(-c2c(-c3ccc(Cl)cc3)c(-c3ccc(Cl)cc3)nn(CCO)c2=O)cc1.Cl | 199 | 184 | 208 | 188 | 223 | – | – | – | – | – | Heart rate (Rattus norvegicus [34]): Increased heart rate |
| N#Cc1c(O)nnc(-c2ccc(Cl)cc2)c1-c1ccc(Cl)cc1 | – | – | 175 | 173 | 205 | – | – | – | – | – | Heart rate (Rattus norvegicus [35]): 0; BP (Rattus norvegicus [36]): 177 mmHg; BP (Rattus norvegicus [37]): 171 mmHg |
